Compounds with a hit are over-represented: about 4.1% of the library has one in this group of screens.
Apaf-1 inh: inhibitors of human Apaf-1 apoptosome, primary screen, biochemical, DEVD-Rh110 fluorescence, uHTS. Apoptotic protease-activating factor 1 (Homo sapiens), O14727. reconstituted apoptosome caspase-3 activity. inhibition, % at 20 µM. 330,000 compounds, 0.71% hits. AID 489030, 2010; active = inhibition of at least 40% at 20 µM
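Material: biochemical Apaf-1 apoptosome reconstitution. Medium: Hepes buffer, pH 7.5. Also added: cytochrome c activation, bis-DEVD rhodamine 110 substrate. Timing: 30 min compound preincubation, 50 min activation, room temperature. Measured by: rhodamine 110 fluorescence at Ex 480/Em 540 nm.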
Mdm2-MdmX inh: inhibitors of human Mdm2-MdmX association, primary screen, cell-based, luminescence, split luciferase, SaOS-2, uHTS | 330,000 compounds, 3% hits | inhibition, % at 8 µM | Protein Mdm4 (Homo sapiens) + E3 ubiquitin-protein ligase Mdm2 (Homo sapiens), … | SaOS-2 split-luciferase Mdm2/MdmX complementation;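 active = inhibition of at least 50% at 8 µM in the primary screen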
UBC13 polyUb: UBC13 polyubiquitin chain formation inhibitors, primary screen, biochemical, TR-FRET, uHTS | Ubiquitin-conjugating enzyme E2 N (Homo sapiens), P61088 | inhibition, % at 20 µM | 330,000 compounds, 0.47% hits | AID 485273, 2010; in the data active = inhibition above about 45%, passing the limit was not always enough
Target sequence (P61088 whole entry, looked up): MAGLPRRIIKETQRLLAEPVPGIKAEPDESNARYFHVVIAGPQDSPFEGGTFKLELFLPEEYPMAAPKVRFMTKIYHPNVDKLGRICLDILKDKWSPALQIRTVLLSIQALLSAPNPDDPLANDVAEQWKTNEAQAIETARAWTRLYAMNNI
XBP1 UPR activ: activators of adaptive XBP1 UPR arm, primary screen, cell-based, CHO-XBP1 luciferase reporter, luminescence, uHTS; IRE1-XBP1 UPR activation; percent of tunicamycin response, DMSO as zero; activation, % at 20 µM; 330,000 compounds, 0.33% hits; AID 463104, 2010;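 active = versus positive control, 20 µM dose yields 30% or more activation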
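Material: CHO cell line with stable XBP1 luciferase reporter; schedule: 16-18 h cell attachment at 37 °C, then 6 h compound exposure; signal: glow luminescence from Steady-Glo reagent; medium: serum-containing F12 medium, 10% FBS; benchmarks: tunicamycin 10 µg/mL and vehicle-only wells; read-out: percent activation relative to tunicamycin reference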
UPR CHOP act: activators of apoptotic CHOP UPR arm, primary screen, cell-based, CHO-CHOP luciferase reporter, luminescence, uHTS | UPR activation; percent of tunicamycin response over DMSO baseline | activation, % at 10 µM | 330,000 compounds, 0.34% hits | AID 449763, 2010;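 active = at 10 µM dose, activation of 40% or more, normalized to positive control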
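Dosing – one dose, 10 µM in 0.5% DMSO · System – CHO-CHOP cells, stable luciferase reporter of PERK-eIF2a-CHOP signalling · Input – 500 cells/well · Control set – tunicamycin 10 µg/mL final as positive, DMSO-only wells as negative · Timing – 6 h compound treatment, 37 °C · Measure – % activation vs tunicamycin · Technique – luminescence read with Steady-Glo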
Mdm2-MdmX conf: Mdm2-MdmX complex disruptors, retested hits, confirmation, luminescence, single concentration; Mdm2-MdmX binding, luminescent assay; AID 489028, 2010; 10,000 compounds, 55% hits; shares compounds with Mdm2-MdmX inh; inhibition, % at 8 µM; in the data active = inhibition above about 40%
Full FLuc ctr: full-length luciferase signal inhibition, confirmation, counter-screen for Mdm2/MdmX interaction inhibitor project, cell-based, single concentration, SaOS-2; shares compounds with Mdm2-MdmX inh; SaOS-2 full-length luciferase counterscreen, luminescence; inhibition, % at 8 µM; 6,200 compounds, 77% hits; AID 504607, 2011;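 active = mean inhibition at 8 µM reaching about 37%, which flags the compound as non-specific, limit read from the data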;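 note: p53-null SaOS-2 cells with luciferase driven by a doxycycline-inducible promoter; compound on cells about two nights before reading with doxycycline added after day one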
Each line names hits and unclear results; the compound was inactive in the other large screens (follow-up assays come after a bar, where shown).

Cc1ccc2cc(CN(CC3CCCO3)C(=S)NCc3ccco3)c(=O)[nH]c2c1C (stereo unspecified)	Mdm2-MdmX inh 83 | Mdm2-MdmX conf 58 | Full FLuc ctr 37
C=C(C)[C@@H]1CC[C@]2(C(=O)O)CC[C@]3(C)[C@H](CC[C@@H]4[C@@]5(C)CC[C@H](O)C(C)(C)[C@@H]5CC[C@]43C)[C@@H]12	Mdm2-MdmX inh 55 | Mdm2-MdmX conf inactive
COc1cc(OC)c2c(-c3ccccc3)cc(=O)oc2c1	none
COc1cc(-c2nc3ccccc3s2)ccc1O	none
CCc1cccc2c(C(=O)CN3C(=O)NC4(CCc5ccccc54)C3=O)c[nH]c12 (stereo unspecified)	none
COc1cc(C(=O)O/N=C(\N)c2ccccn2)cc(OC)c1OC	Mdm2-MdmX inh 67.4 | Mdm2-MdmX conf inactive
CN(CC(=O)Nc1ccccc1Cl)C(=O)COC(=O)C1CCN(c2ccc(C(F)(F)F)cn2)CC1	none
CC(NC(=O)c1cc2c(s1)CS(=O)(=O)C2)c1ccccc1 (stereo unspecified)	none
Cc1ccc2c(c1)CCCN2S(=O)(=O)c1cccc(C(=O)Nc2ccccc2C(=O)O)c1	Mdm2-MdmX inh 53.8 | Mdm2-MdmX conf 60.2 | Full FLuc ctr 58.3
Cc1ccc2cc(CN(CC3CCCO3)C(=O)NC3CCCCC3)c(=O)[nH]c2c1C (stereo unspecified)	none
Clc1cccc2c1Sc1ccccc1CC2N1CCNCC1 (stereo unspecified)	Mdm2-MdmX inh 66.0 | Mdm2-MdmX conf 73.1 | Full FLuc ctr 47.0
Cc1ccc2c(c1)C(=O)C(=O)N2CCOc1ccccc1	Mdm2-MdmX inh 65 | Mdm2-MdmX conf 46 | Full FLuc ctr 95
C/C(CC(=O)Nc1cc(C)ccn1)=N\NC(=O)c1cccc(C)c1O	Mdm2-MdmX inh 66 | Mdm2-MdmX conf 46 | Full FLuc ctr 121
C[C@H]1CN=C(Nc2ccccc2)N1CC1CCCCCC1	none
COc1ccc(S(=O)(=O)N2CCC(C(=O)NN3CCCCC3)CC2)cc1OC	none
CCO[C@@H]1OC(C(=O)N2CCN(Cc3ccc4c(c3)OCO4)CC2)=C[C@H](c2ccc(Br)cc2)[C@H]1CCCO	none
O=C(Cc1ccccc1)N/N=C/c1cc(Br)cc(Br)c1O	Mdm2-MdmX inh 59.4 | Mdm2-MdmX conf 73.2 | Full FLuc ctr 43.7
COc1ccc(C(=O)N(CC2CCCO2)C(C(=O)NC2CCCC2)c2ccc(Cl)cc2)cc1OC (stereo unspecified)	none
CCOc1ccc(NS(=O)(=O)c2cc(NC(=O)c3ccc(C)cc3)ccc2Cl)cc1	Mdm2-MdmX inh 57 | Mdm2-MdmX conf 67 | Full FLuc ctr 64
O=C(Nc1nc2cc(Cl)ccc2s1)C1CCCN(S(=O)(=O)c2cccc3cccnc23)C1 (stereo unspecified)	Mdm2-MdmX inh 57.8 | Mdm2-MdmX conf inactive
CC(C)(C)OC(=O)NCc1ccc(NC(=O)c2nc[nH]c2C(=O)NCCCNC(=O)c2[nH]cnc2C(=O)Nc2ccc(CNC(=O)OC(C)(C)C)cc2)cc1	Mdm2-MdmX inh 86 | Mdm2-MdmX conf inactive
O=C(/C=C/c1ccccc1)Nc1cccc(C(=O)O)c1	Mdm2-MdmX inh 68 | Mdm2-MdmX conf 64 | Full FLuc ctr inactive
Cc1cccc(NC(=O)c2ccc(OCC3CCCO3)cc2)c1C (stereo unspecified)	none
C[C@H](CO)N1C[C@H](C)[C@@H](CN(C)S(=O)(=O)c2ccc(F)cc2)Oc2ccc(NC(=O)Nc3ccc(C(F)(F)F)cc3)cc2C1=O	Mdm2-MdmX inh 75.1 | Mdm2-MdmX conf inactive
COc1cc(-c2c(-c3cc(OC)c(OC)c(OC)c3)noc2C)ccc1F	Mdm2-MdmX inh 84 | Mdm2-MdmX conf 88 | Full FLuc ctr 107
CCOC(=O)[C@@H]1[C@H]2COc3ccccc3[C@H]2N2C(=O)N(c3ccc(Cl)cc3)C(=O)[C@@]12C	none
O=C(Cn1nnc(-c2ccccc2NC(=O)c2ccco2)n1)Nc1ccccc1	Mdm2-MdmX inh 76 | Mdm2-MdmX conf 41 | Full FLuc ctr 64
COc1ccc(-c2csc3ncnc(Sc4nnnn4C)c23)cc1	Mdm2-MdmX inh 68 | Mdm2-MdmX conf 46 | Full FLuc ctr inactive
O=C(N[C@@H]1C/C=C\C[C@H](CC(=O)N(CCO)Cc2ccccc2)C(=O)NC[C@@H](c2ccccc2)OC1=O)OCC1c2ccccc2-c2ccccc21	Mdm2-MdmX inh 51 | Mdm2-MdmX conf inactive
COc1cccc(N2CC(NS(=O)(=O)c3cccnc3)CC2=O)c1 (stereo unspecified)	none
CC(C)(C)c1ccc(OCCC(=O)Nc2cccc(S(=O)(=O)N3CCCCC3)c2)cc1	none
CCc1cccc(N(C)C(N)=Nc2cccc3ccccc23)c1	Mdm2-MdmX inh 52.9 | Mdm2-MdmX conf inactive
Cc1cc(NC(=O)CSc2nc3ccccc3c(=O)n2C(C)c2ccccc2)no1 (stereo unspecified)	Mdm2-MdmX inh 72 | Mdm2-MdmX conf inactive
Cn1c(=O)c2c(nc(SCC(=O)NCC3CCCO3)n2Cc2ccc(F)cc2)n(C)c1=O (stereo unspecified)	none
COc1ccc(N(C(=O)c2ccccc2C)S(=O)(=O)c2cccs2)cc1	Mdm2-MdmX inh 59.1 | Mdm2-MdmX conf 52.6 | Full FLuc ctr 104.8
COc1cccc(CCN2CCC(CNS(=O)(=O)c3cc(-c4cc(C)no4)ccc3OC)CC2)c1	Mdm2-MdmX inh 50 | Mdm2-MdmX conf 50 | Full FLuc ctr 72
Cc1ccc(NC(=O)Nc2nnc(Cc3ccc([N+](=O)[O-])cc3)s2)cc1C	Mdm2-MdmX inh 57 | Mdm2-MdmX conf inactive | Full FLuc ctr 39
CC(C)[C@H](NS(=O)(=O)c1ccccc1)C(=O)Nc1nccs1	none
Clc1ccc2c(N/N=C/c3ccccc3Br)ccnc2c1	Mdm2-MdmX inh 100.5 | Mdm2-MdmX conf 81.8 | Full FLuc ctr 52.2
Cc1ccc(S(=O)(=O)NCC(c2ccccc2)N2CCCCC2)cc1 (stereo unspecified)	none
CCN(CC)S(=O)(=O)c1ccc(C)c(NC(=O)COC(=O)c2ccc(C)c(S(=O)(=O)N3CCOCC3)c2)c1	none
Cc1ccccc1CN1CCCOCCS1(=O)=O	none
CC(=O)c1ccc(-c2ccc([C@H]3[C@H]4C=CC[C@@H](C)[C@@H]4C(=O)N3Cc3ccccc3)c(F)c2)cc1	Mdm2-MdmX inh 56 | Mdm2-MdmX conf inactive
C[C@H](CO)N1C[C@H](C)[C@@H](CN(C)S(=O)(=O)c2ccc(F)cc2)Oc2c(NC(=O)Nc3ccc(C(F)(F)F)cc3)cccc2C1=O	none
CCCCC(=O)N1C/C=C\C(c2ccc(OC)cc2)N(Cc2ccc(F)cc2)C(=O)[C@H]1Cc1ccccc1 (stereo partly specified)	none
COc1cc2cc(-c3ccc(OC)c(OC)c3C)nc(N)c2cc1OC	Mdm2-MdmX inh 93.5 | Mdm2-MdmX conf 70.5 | Full FLuc ctr 61.6
COc1ccc(N(CC(=O)NCc2ccc(C)cc2)S(=O)(=O)c2c(C)noc2C)cc1	none
Cc1nc(SCC(=O)Nc2nc3ccccc3s2)n[nH]1	none

Assay outcomes deposited in PubChem BioAssay by Sanford-Burnham Center for Chemical Genomics.
